Activity calls are given as the source filed them. No cut-off for these calls is given here.
Key:
DU-145 [1] = assay: Antiproliferative activity against human DU145 cells assessed as reduction in cell viability at 10 uM incubated for 48 hrs by MTT assay; type: functional, cell-based
How it was run: (§1)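 Cells grown in DMEM with 10% heat-inactivated FBS and penicillin/streptomycin at 37 °C, 5% CO2, seeded at 7 × 10^3 cells/well. After 24 h, treated 48 h at 1, 10 or 50 μM. MTT 0.5 mg/mL added for 4 h at 37 °C, formazan dissolved in DMSO, A570 read. Eight replicate wells per group, at least three independent experiments, % of control, mean ± SEM.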

DU-145 [2] = assay: Antiproliferative activity against human DU145 cells assessed as reduction in cell viability at 50 uM incubated for 48 hrs by MTT assay; type: functional, cell-based; how it was run: as §1
DU-145 [3] = assay: Antiproliferative activity against human DU145 cells assessed as reduction in cell viability at 1 uM incubated for 48 hrs by MTT assay; type: functional, cell-based; how it was run: as §1
A549 [4] = assay: Antiproliferative activity against human A549 cells assessed as reduction in cell viability at 50 uM incubated for 48 hrs by MTT assay; type: functional, cell-based; how it was run: as §1
A549 [5] = assay: Antiproliferative activity against human A549 cells assessed as reduction in cell viability at 10 uM incubated for 48 hrs by MTT assay; type: functional, cell-based; how it was run: as §1
A549 [6] = assay: Antiproliferative activity against human A549 cells assessed as reduction in cell viability at 1 uM incubated for 48 hrs by MTT assay; type: functional, cell-based; how it was run: as §1
A 172 [7] = assay: Antiproliferative activity against human A172 cells assessed as reduction in cell viability at 50 uM incubated for 48 hrs by MTT assay; type: functional, cell-based; how it was run: as §1
A 172 [8] = assay: Antiproliferative activity against human A172 cells assessed as reduction in cell viability at 10 uM incubated for 48 hrs by MTT assay; type: functional, cell-based; how it was run: as §1
A 172 [9] = assay: Antiproliferative activity against human A172 cells assessed as reduction in cell viability at 1 uM incubated for 48 hrs by MTT assay; type: functional, cell-based; how it was run: as §1
U-87 MG [10] = assay: Antiproliferative activity against human U-87MG cells assessed as reduction in cell viability at 50 uM incubated for 48 hrs by MTT assay relative to control; type: functional; details: for inhibition: U-87MG ATCC; how it was run: as §1
U-87 MG [11] = assay: Antiproliferative activity against human U-87MG cells assessed as reduction in cell viability at 10 uM incubated for 48 hrs by MTT assay relative to control; type: functional, U-87MG ATCC; how it was run: as §1
U-87 MG [12] = assay: Antiproliferative activity against human U-87MG cells assessed as reduction in cell viability at 1 uM incubated for 48 hrs by MTT assay relative to control; type: functional, U-87MG ATCC; how it was run: as §1
DU-145 [13] = assay: Reduction in HO-1 expression in human DU-145 cells at 10 uM incubated for 48 hrs by Western blot analysis; type: functional, cell-based
How it was run: (§2)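 Cells treated 48 h at 10 μM. Lysed in Tris/EDTA/EGTA/sucrose buffer with protease and phosphatase inhibitors, sonicated, spun. 30 μg protein resolved on 4–15% Bis-Tris gel, transferred to PVDF, probed for HO-1. Band density normalized to actin and given as fold change; three independent experiments, mean ± SEM.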

Heme oxygenase 2 = target: T1, Heme oxygenase 2 (Rattus norvegicus, UniProt P23711); assay: Inhibition of Sprague-Dawley rat brain microsome HO-2 assessed as bilirubin formation incubated for 60 mins by double-beam spectrophotometry; type: microsomes
T1 sequence (P23711 whole entry): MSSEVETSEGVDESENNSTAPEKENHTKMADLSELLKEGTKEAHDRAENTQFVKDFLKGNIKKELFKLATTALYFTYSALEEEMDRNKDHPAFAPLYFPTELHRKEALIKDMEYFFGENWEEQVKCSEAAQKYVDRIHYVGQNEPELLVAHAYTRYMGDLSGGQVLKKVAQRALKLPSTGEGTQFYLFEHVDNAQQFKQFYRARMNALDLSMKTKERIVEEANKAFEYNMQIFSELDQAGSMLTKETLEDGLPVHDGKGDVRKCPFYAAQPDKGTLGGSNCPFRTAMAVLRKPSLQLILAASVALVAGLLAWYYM

Heme oxygenase 1 = target: T2, Heme oxygenase 1 (Rattus norvegicus, UniProt P06762); assay: Inhibition of Sprague-Dawley rat spleen microsome HO-1 assessed as bilirubin formation incubated for 60 mins by double-beam spectrophotometry; type: microsomes
T2 sequence (P06762 whole entry): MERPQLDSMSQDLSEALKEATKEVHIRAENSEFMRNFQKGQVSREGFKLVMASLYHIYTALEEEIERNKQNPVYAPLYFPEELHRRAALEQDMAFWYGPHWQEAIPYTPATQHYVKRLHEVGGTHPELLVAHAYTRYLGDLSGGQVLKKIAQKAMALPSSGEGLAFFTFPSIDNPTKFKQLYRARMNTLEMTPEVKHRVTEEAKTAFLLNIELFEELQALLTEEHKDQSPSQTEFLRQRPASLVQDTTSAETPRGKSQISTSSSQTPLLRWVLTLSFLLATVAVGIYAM

U-87 MG [14] = assay: Antiinvasive activity against human U-87 MG cells assessed as reduction in cell motility measured after 48 hrs by wound healing assay; type: functional, cell-based; details: U-87MG ATCC
How it was run: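 Confluent U87MG monolayers (5 × 10^4 cells/well) scratched with a pipette tip, then cultured in 1% serum medium with or without 10 μM compound. Cells advancing into the wound counted at 24 and 48 h in three random high-power fields per well, duplicate wells, and expressed as % of control. Mean ± SEM.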

U-87MG ATCC [15] = assay: Reduction in HO-1 expression in human U-87MG cells at 10 uM incubated for 48 hrs by Western blot analysis; type: functional, cell-based; how it was run: as §2
[16] = target: T3, Heme oxygenase 1 (Homo sapiens) (UniProt P09601); assay: Inhibition of human HO-1 activity in human U-87MG cells assessed as reduction in immunoreactivity in cytoplasm at 10 uM incubated for 48 hrs […]; type: cell-based
T3 sequence (whole entry): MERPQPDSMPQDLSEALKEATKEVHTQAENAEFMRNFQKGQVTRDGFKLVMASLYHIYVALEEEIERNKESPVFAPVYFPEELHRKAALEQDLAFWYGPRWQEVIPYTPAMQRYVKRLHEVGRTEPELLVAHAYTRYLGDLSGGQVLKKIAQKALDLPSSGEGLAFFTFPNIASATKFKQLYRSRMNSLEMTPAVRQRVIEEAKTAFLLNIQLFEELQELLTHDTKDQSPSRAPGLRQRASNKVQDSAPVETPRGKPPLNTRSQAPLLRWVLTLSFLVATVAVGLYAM
How it was run: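 U87MG cells on coverslips treated 48 h at 10 μM or left untreated. Fixed in 4% paraformaldehyde, permeabilized with 0.2% Triton X-100, blocked with 0.1% BSA, probed with rabbit anti-HO-1 then Alexa Fluor 488 anti-rabbit. Nuclei counterstained with DAPI; random fields imaged by fluorescence microscopy.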

U-87MG ATCC [17] = assay: Reduction in VEGF intracellular expression in human U-87 MG cells by Western blot analysis; type: functional, cell-based
How it was run: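 U87MG cells treated 48 h with vehicle or 10 μM compound. Lysates (30 μg protein) resolved on 4–15% Bis-Tris gel and immunoblotted with goat polyclonal anti-VEGF; β-tubulin and β-actin antibodies also used.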

U-87MG ATCC [18] = assay: Reduction in VEGF release in human U-87 MG cells by ELISA; type: functional, cell-based
How it was run: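 Confluent U87MG cells in 1% FBS medium treated 48 h with 10 μM compound or vehicle. VEGF-A in the conditioned medium measured by sandwich ELISA: capture antibody, biotinylated anti-human VEGF, HRP-streptavidin, TMB substrate, absorbance at 450 nm.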

H5V = assay: Antiangiogenesis activity in mouse H5V cells assessed as decrease in tube like structure formation using culture medium derived from human U-87 MG cells treated at 10 uM for 48 hrs; type: functional, cell-based
How it was run: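 Conditioned medium: subconfluent U87MG cells held 48 h at 37 °C in 1% FBS medium with 10 μM compound or vehicle, then spun and frozen. Overnight-starved H5V endothelial cells seeded on reduced-growth-factor basement membrane matrix and cultured 48 h at 37 °C in the conditioned medium. Tubes counted in three random fields and expressed as % of control.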

[19] = target: T3, Heme oxygenase 1 (Homo sapiens); assay: Inhibition of human HO-1 activity in human U-87MG cells assessed as bilirubin formation at 10 uM
Rattus norvegicus = organism: Rattus norvegicus; assay: Selectivity index, ratio of IC50 for inhibition of Sprague-Dawley rat brain microsome HO-2 to IC50 for inhibition of Sprague-Dawley rat spleen microsome HO-1

## CN(C(=O)Cn1ccnc1)C(c1ccccc1)c1ccc(OCc2ccccc2)cc1 (configuration not stated)
DU-145 [1]
  inhibition: Active
DU-145 [2]
  inhibition: Active
DU-145 [3]
  inhibition: Active
A549 [4]
  inhibition: Active
A549 [5]
  inhibition: inactive
A549 [6]
  inhibition: inactive
A 172 [7]
  inhibition: Active
A 172 [8]
  inhibition: Active
A 172 [9]
  inhibition: Active
U-87 MG [10]
  inhibition: Active
U-87 MG [11]
  inhibition at 10 µM: 20%
U-87 MG [12]
  inhibition at 1 µM: 20%

## CN(C(=O)Cn1ccnc1)C(c1ccccc1)c1ccc(I)cc1 (configuration not stated)
DU-145 [2]
  inhibition: Active
A549 [4]
  inhibition: Active
A549 [5]
  inhibition: inactive
A549 [6]
  inhibition: inactive
A 172 [7]
  inhibition: Active
A 172 [8]
  inhibition: Active
U-87 MG [10]
  inhibition: Active
U-87 MG [11]
  inhibition at 10 µM: > 30%
U-87 MG [12]
  inhibition at 1 µM: > 30%
DU-145 [13]
  Activity: Active

## CN(C(=O)Cn1ccnc1)C(c1ccccc1)C1CCCC1 (configuration not stated)
A 172 [7]
  inhibition: Active
A 172 [8]
  inhibition: Active
A 172 [9]
  inhibition: Active

## CN(C(=O)Cn1ccnc1)C(c1ccccc1)C1CCCCC1 (configuration not stated)
A 172 [7]
  inhibition: Active
A 172 [8]
  inhibition: Active
A 172 [9]
  inhibition: Active

## CN(C(=O)Cn1ccnc1)C(c1ccccc1)c1ccc(OCc2ccc(Br)cc2)cc1 (configuration not stated)
DU-145 [1]
  inhibition: Active
DU-145 [2]
  inhibition: Active
DU-145 [3]
  inhibition: Active
A549 [4]
  inhibition: Active
A549 [5]
  inhibition: inactive
A549 [6]
  inhibition: inactive
A 172 [7]
  inhibition: Active
A 172 [8]
  inhibition: Active
U-87 MG [10]
  inhibition: Active
U-87 MG [11]
  inhibition at 10 µM: 20%
U-87 MG [12]
  inhibition at 1 µM: 20%

## CN(C(=O)Cn1ccnc1)C(c1ccccc1)c1cccc(Br)c1 (configuration not stated)
A549 [5]
  inhibition: inactive
A549 [6]
  inhibition: inactive
A 172 [7]
  inhibition: inactive
A 172 [8]
  inhibition: inactive
A 172 [9]
  inhibition: inactive
U-87 MG [10]
  inhibition at 50 µM: > 30%
U-87 MG [11]
  inhibition at 10 µM: > 30%
U-87 MG [12]
  inhibition at 1 µM: > 30%

## FC(F)(F)c1ccc(SC[C@@H]2CO[C@](CCc3ccc(Cl)cc3)(Cn3ccnc3)O2)nc1
Heme oxygenase 2
  IC50: 16 µM
Heme oxygenase 1
  IC50: 2.1 µM

## CN(C(=O)Cn1ccnc1)C(c1ccccc1)c1ccc(Cl)cc1 (configuration not stated)
A549 [5]
  inhibition: inactive
A549 [6]
  inhibition: inactive
A 172 [7]
  inhibition: Active
A 172 [8]
  inhibition: Active
A 172 [9]
  inhibition: Active
U-87 MG [10]
  inhibition at 50 µM: > 60%
U-87 MG [11]
  inhibition at 10 µM: > 60%
U-87 MG [12]
  inhibition at 1 µM: > 60%
U-87 MG [14]
  Activity: Active
U-87MG ATCC [15]
  Activity: Active
[16]
  inhibition: Active
U-87MG ATCC [17]
  Activity: Active
U-87MG ATCC [18]
  Activity: Active
H5V
  Activity: Active
[19]
  inhibition: Active

## O=C(Cn1ccnc1)NC(c1ccccc1)c1ccccc1
Rattus norvegicus
  Selectivity Index: 0.5

## CN(C(=O)Cn1ccnc1)c1ccccc1
Heme oxygenase 1
  IC50: 2500 µM

## CN(C(=O)Cn1ccnc1)C(c1ccccc1)c1ccccc1
A549 [5]
  inhibition: inactive
A549 [6]
  inhibition: inactive
A 172 [7]
  inhibition: Active
A 172 [8]
  inhibition: Active
A 172 [9]
  inhibition: Active
DU-145 [13]
  Activity: Active
